Test results as given in ChEMBL document CHEMBL1154696, “Synthesis and antitumor evaluation of analogues of the marine pyrroloiminoquinone tsitsikammamines” (Eur J Med Chem, 2010).
Activity calls are given as the source filed them. The rule behind the calls is not given here.

Legend:
[1] = Cytotoxicity against human U373 cells after 72 hrs by MTT assay; format: functional, cell-based, U-373MG ATCC; conditions: U373 MG
In short: (§1)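 Cells plated at 10,000 to 40,000 cells/mL, depending on cell type, and incubated 24 h before treatment. Growth was read after 72 h culture with or without compound. MTT reduction to formazan by living cells was read by spectrophotometry at 570 nm with a 630 nm reference. IC50 growth inhibitory concentrations were derived. NHDF and Wi38 are normal human fibroblasts.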

A549 = assay: Cytotoxicity against human A549 cells after 72 hrs by MTT assay; format: functional, cell-based; conditions: A549, 72 h; in short: as §1
PC-3 = assay: Cytotoxicity against human PC3 cells after 72 hrs by MTT assay; format: functional, cell-based; conditions: PC-3, 72 h; in short: as §1
U-373MG ATCC = assay: Cytotoxicity against human apoptosis-resistant U373 cells at 5 uM after 2 hrs by computer-assisted phase contrast microscopy; format: functional, cell-based
In short: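 U373 glioblastoma cells were cultured with or without 5 μM compound. Morphology was followed by quantitative computer-assisted phase-contrast videomicroscopy at 100x and 400x magnification over about 2 h after compound addition, to tell cytotoxic from cytostatic effects.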

NHDF = assay: Cytotoxicity against human NHDF cells after 72 hrs by MTT assay; format: cell-based; in short: as §1
[2] = Cytotoxicity against human WI38 cells after 72 hrs by MTT assay; format: cell-based; conditions: wi-38, 72 h; in short: as §1

Row | SMILES | IC50 [1] | IC50 (A549) | IC50 (PC-3) | Activity (U-373MG ATCC) | Activity (NHDF) | Activity [2]
1 | COc1ccc(-c2c[nH]c3c2-c2nccc4c[nH]c(c24)C3=O)cc1 | 97.8 µM | 80.6 µM | 88.8 µM | – | – | –
2 | COc1ccc(-c2c[nH]c3c2C(=O)c2ccn(S(=O)(=O)c4ccc(C)cc4)c2C3=O)cc1 | > 100 µM | 77.6 µM | 24.6 µM | – | – | –
3 | COc1ccc(C(O)CNC2=CC(=O)c3ccn(S(=O)(=O)c4ccc(C)cc4)c3C2=O)cc1 (stereo unspecified) | 29.2 µM | > 100 µM | > 100 µM | – | – | –
4 | COc1ccc(-c2c[nH]c3c2C(=O)c2c(CCN)cn(S(=O)(=O)c4ccc(C)cc4)c2C3=O)cc1 | 3.2 µM | 4.1 µM | 4.2 µM | Active | Toxic | Toxic
5 | COc1ccc(-c2c[nH]c3c2C(=O)c2[nH]cc4ccnc-3c24)cc1 | > 100 µM | > 100 µM | > 100 µM | – | – | –
6 | COc1ccc(-c2c[nH]c3c2C(=O)c2[nH]ccc2C3=O)cc1 | > 100 µM | > 100 µM | > 100 µM | – | – | –
7 | O=C1c2[nH]cc3c2C(=NCC3)c2[nH]cc(-c3ccc(O)cc3)c21 | 62.2 µM | 35.2 µM | 63.7 µM | – | – | –
8 | O=C1c2[nH]cc3c2C(=NCC3)c2c(-c3ccc(O)cc3)c[nH]c21 [TSITSIKAMMAMINE A] | 18.1 µM | 15.6 µM | 23 µM | – | – | –
9 | COc1ccc(-c2c[nH]c3c2C(=O)c2[nH]cc4c2C3=NCC4)cc1 | 4.1 µM | 38.1 µM | 55.7 µM | – | – | –
10 | COc1ccc(-c2c[nH]c3c2C(=O)c2c4c(cn2S(=O)(=O)c2ccc(C)cc2)CCN=C34)cc1 | 41.4 µM | 3.1 µM | > 100 µM | – | – | –
11 | COc1ccc(C2CNC3=C2C(=O)c2ccn(S(=O)(=O)c4ccc(C)cc4)c2C3=O)cc1 (stereo unspecified) | 47.2 µM | 35.4 µM | 37.5 µM | – | – | –
12 | COc1ccc(C(O)CNC2=CC(=O)c3c(ccn3S(=O)(=O)c3ccc(C)cc3)C2=O)cc1 (stereo unspecified) | 56.4 µM | 70.2 µM | 37.3 µM | – | – | –
13 | COc1ccc(C2CNC3=C2C(=O)c2c4c(cn2S(=O)(=O)c2ccc(C)cc2)CCN=C34)cc1 (stereo unspecified) | 30.5 µM | 25.9 µM | 20.5 µM | – | – | –
14 | COc1ccc(-c2c[nH]c3c2C2=NCCc4cn(S(=O)(=O)c5ccc(C)cc5)c(c42)C3=O)cc1 | 57.4 µM | 15.4 µM | > 100 µM | – | – | –
15 | O=C1c2cc[nH]c2C(=O)c2c(-c3ccc(O)cc3)c[nH]c21 | 37 µM | 74.5 µM | > 100 µM | – | – | –
16 | COc1ccc(C2CNC3=C2C2=NCCc4cn(S(=O)(=O)c5ccc(C)cc5)c(c42)C3=O)cc1 (stereo unspecified) | 18.3 µM | 9.7 µM | 20.5 µM | – | – | –
17 | O=C1C2=C(N=CC2c2ccc(O)cc2)C(=O)c2[nH]ccc21 (stereo unspecified) | > 100 µM | > 100 µM | > 100 µM | – | – | –
18 | COc1ccc(C2CNC3=C2C(=O)c2c(ccn2S(=O)(=O)c2ccc(C)cc2)C3=O)cc1 (stereo unspecified) | 51.9 µM | 52.4 µM | 33.7 µM | – | – | –
19 | COc1ccc(-c2c[nH]c3c2C2=NCCc4c[nH]c(c42)C3=O)cc1 | > 100 µM | > 100 µM | > 100 µM | – | – | –
20 | COc1ccc(-c2c[nH]c3c2C(=O)c2c(ccn2S(=O)(=O)c2ccc(C)cc2)C3=O)cc1 | 48.2 µM | 41.3 µM | 48.2 µM | – | – | –
21 | COc1ccc(C2C=NC3=C2C(=O)c2cc[nH]c2C3=O)cc1 (stereo unspecified) | 7.6 µM | 7.8 µM | > 100 µM | – | – | –
22 | COc1ccc(-c2c[nH]c3c2C(=O)c2c(c(CCN)cn2S(=O)(=O)c2ccc(C)cc2)C3=O)cc1 | 8.5 µM | 11.2 µM | 31.3 µM | – | Non-toxic | Non-toxic
